Screening results deposited in PubChem BioAssay by several laboratories.
In the library only some 2.3% were active in any assay of this set; here they are far more common.
SKKanGAS inh: blocks kanamycin growth of S. pyogenes SKKanGAS strain | BacTiter-Glo, 6 h | 1.3% of 300,000 active | inhibition, % at 7.5 µM;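 active = mean replicate score, as percent of positive control median, at least 50; inconclusive = mean below 50 but one replicate at or above 50; inactive = mean and every replicate below 50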;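 note: strain carries kanamycin resistance gene driven by streptokinase promoter and grows in 40 µg/ml kanamycin; loss of luminescence reflects streptokinase promoter inhibition or plain growth inhibition; 0% = median of DMSO wells and 100% = positive control at its reference dose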
Calb FLC: C. albicans growth modulation with fluconazole; C. albicans CaCi-2 (fluconazole-resistant clinical isolate) + fluconazole, Alamar Blue growth, 48 h; growth inhibition, % (no concentration beside the values); 0.57% of 300,000 active;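 active = growth inhibition above about 58% in most replicates, limit read from the data, passing the limit was not always enough; inconclusive = exactly half the replicates above a set limit; inactive = most replicates below a set limit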;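 note: all wells also contain fluconazole at 8 µg/ml as a sub-toxic cotreatment; 0% = median of DMSO wells and 100% = median of geldanamycin control wells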
sPLA2-III inh: Inhibits HGIII-sPLA2 liposome hydrolysis, primary screen; 0.56% of 370,000 active; QFRET BODIPY PC-A2 liposome hydrolysis, fluorescence; inhibition, % at 12.2 µM; Q9NZ20; AID 743126;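 active = inhibition above mean plus 3 SD of compounds lying within the high and low control bounds, cut at about 19% in these data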;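 note: 0% = median of test compound wells and 100% = no enzyme DMSO wells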
ASAP1 GAP inh: ASAP1 ArfGAP inhibition | Q9ULH1 | ASAP1-stimulated ARF1 GTP hydrolysis, GDP FP detection | inhibition, % at 16.5 µM | 0.19% of 360,000 active | AID 624377; in the data active = inhibition above about 25%;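 note: 0% = vehicle with enzyme and substrate and 100% = no enzyme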
Target sequence (Q9ULH1 325-724 limits assumed): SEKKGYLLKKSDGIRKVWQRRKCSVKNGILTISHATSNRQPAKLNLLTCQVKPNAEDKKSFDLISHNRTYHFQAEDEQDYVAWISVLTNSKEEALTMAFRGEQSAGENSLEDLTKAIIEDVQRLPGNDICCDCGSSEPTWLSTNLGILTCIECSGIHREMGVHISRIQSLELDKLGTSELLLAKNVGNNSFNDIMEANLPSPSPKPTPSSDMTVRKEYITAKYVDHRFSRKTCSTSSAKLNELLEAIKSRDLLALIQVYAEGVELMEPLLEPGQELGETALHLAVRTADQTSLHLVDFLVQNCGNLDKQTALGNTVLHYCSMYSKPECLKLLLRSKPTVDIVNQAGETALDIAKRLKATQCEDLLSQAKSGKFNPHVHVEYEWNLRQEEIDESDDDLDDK
ARFGAP1 inhibitor: inhibits rat ARF GTPase activating protein 1; Q62848; Arfgap1-stimulated ARF1 GTP hydrolysis, GDP FP detection; inhibition, % at 16.5 µM; 0.26% of 360,000 active; AID 651572;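 active = inhibition above a per-plate limit, mean inhibition of low control wells plus 3 SD, cut at about 25% in these data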;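 note: 0% = DMSO wells with enzyme and 100% = wells lacking Arfgap1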
Target sequence (Q62848 1-136 limits assumed): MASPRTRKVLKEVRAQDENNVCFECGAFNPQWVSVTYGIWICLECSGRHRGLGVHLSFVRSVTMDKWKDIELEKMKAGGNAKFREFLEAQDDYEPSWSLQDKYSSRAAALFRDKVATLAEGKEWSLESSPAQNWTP
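Material – truncated rat Arfgap1 GAP domain · Buffer or medium – HEPES-based buffer, pH 7.5 · Reagent – human ARF1(Δ1-17)-GTP substrate · Dosing – 16.5 µM single point, 1.26% DMSO · Schedule – GTP hydrolysis reaction 2 h at 25 °C · Technique – GDP detection by fluorescence polarization · Benchmarks – No-Arfgap1 wells (100%) versus DMSO full-reaction wells (0%) · Repeats – single replicate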
* hit, by the source's call; ? = inconclusive; nt = no result given; ! = not confirmed by another sample.

SMILES	SKKanGAS inh	Calb FLC	sPLA2-III inh	ASAP1 GAP inh	ARFGAP1 inhibitor
CC(C)(C)c1cc(-c2csc(Nc3ccccc3)[n+]2Cc2ccc(C(=O)O)cc2)cc(C(C)(C)C)c1O	114.6*	?	nt	nt	nt
COC(=O)[C@]12C[C@H](CC(=O)NCC34CC5CC(CC(C5)C3)C4)C(=O)N(Cc3ccc(Cl)cc3Cl)C1=C[C@H](C(C)(C)C)O[C@@H]2C	nt	nt	-1.5	nt	nt
c1ccc(CCNc2cc(-c3ccc4ccccc4c3)nc3ccnn23)nc1	nt	nt	-4.0	-7.1	1.5
c1ccc(-c2ccccc2OCCCN2CCCCCC2)cc1	-5.1	89.6*	0.6	11.6	3.1
Cc1cc(Br)ccc1OCC(=O)NNC(=O)Cc1ccccc1	-0.8	-1.2	-13.9	-2.5	1.3
O=Cc1cc2ccccc2nc1SCc1ccc(Cl)cc1	51.4*	-4.7	1.6	-6.2	5.4
C/C(=N\NC(=O)c1cc2ccccc2cc1O)c1ccc(C)o1	61.8*	36.0	0.2	3.3	7.4
COc1ccc(-c2cc(C(=O)N/N=C(\C)c3ccco3)c3ccccc3n2)c(OC)c1	54.2*	6.3	-2.8	-2.8	8.4
COc1cccc(N/N=C/c2cccc(Br)c2O)c1	62.7*	-6.8	7.7	-0.6	2.3
Cc1cccc(C(=O)NCC(=O)N2CCOCC2)c1	50.8*	-0.1	2.1	6.2	-7.4
COc1ccc(-c2nnc(SCC(=O)Nc3ccc(Cl)cc3)n2C)cc1	-14.5	-8.4	2.9	0.6	18.2
Fc1ccccc1-c1ccc(/C=N/Nc2nc3ccccc3[nH]2)o1	nt	nt	30.0*	-3.9	-6.7
Cc1cccc2c1N(CCOc1ccc(C(C)(C)C)cc1)C(=O)C2=O	2.4	10.2	8.2	-12.3	-9.4
O=C(Nc1cccc(Cl)c1N1CCCC1)c1cc2ccccc2o1	73.1*	-2.0	8.6	-6.2	14.5
COc1ccc(NC(=O)c2cc(-c3cc(C)cc(C)c3O)n[nH]2)cc1Cl	99.5*	14.7	1.0	3.6	13.6
CC(C)Nc1nc(NC(C)C)nc(N(C)N)n1	56.4*	0.1	7.4	-8.4	-8.5
Cc1cc(NC(=O)c2ccc([N+](=O)[O-])o2)ccc1NC(=O)c1ccco1	-13.8	57.8*	8.0	8.2	5.2
C/C(=N\Nc1ccc(F)cc1F)c1ccc(Br)s1	18.8	102.2*	8.9	7.4	9.3
Cc1ccc(N2C(=O)[C@@H]3[C@H](C2=O)C2c4ccccc4C=CN2[C@@H]3C(=O)c2ccco2)cc1 (some centres undefined)	nt	nt	-3.8	26.0*	3.1
Cc1cccc(C)c1-n1cccc1/C=C1\SC(=S)N(c2cccc(C(=O)O)c2)C1=O	111.2*	60.5	-22.0	-22.1	-11.2
Cc1c(CCC(=O)O)c(=O)oc2c(C)c3occ(-c4ccc(Cl)cc4)c3cc12	58.2*	3.8	-7.7	-18.6	-29.2
Cc1ccc(Cc2c(C3CCCCC3)nc3c(C)cc(Br)cn23)cc1	nt	nt	-3.2	2.4	6.7
COC(=O)C1=C(C)N(Cc2ccccc2)C(=S)NC1c1cccc(Br)c1 (centres undefined)	nt	nt	6.0	4.1	-6.1
Cc1csc(NC(=O)c2ccccc2)n1	-2.6	-7.0	-4.4	9.6	-4.6
O=C(Nc1ccc(Cl)cc1)Nc1ccccc1C(=O)N1CCCC1	nt	nt	-5.2	nt	nt
SMILES	SKKanGAS inh	Calb FLC	sPLA2-III inh	ASAP1 GAP inh	ARFGAP1 inhibitor
c1ccc(-c2nc(N3CCN(c4ccccc4)CC3)nc(-n3ccnc3)n2)cc1	60.5*	11.0	1.9	-16.1	0.9
COC(=O)C[C@H]1CC[C@@H]2[C@H](COc3ccc(NC(=O)c4cccc(F)c4)cc3C(=O)N2C)O1	nt	nt	0.9	nt	nt
COC(=O)[C@]12C[C@H](CC(=O)N3CCCCC3)C(=O)N(Cc3ccc(Cl)cc3Cl)C1=C[C@H](C(C)(C)C)O[C@@H]2C	nt	nt	6.7	nt	nt
Cc1sc2ncnc(N3CCC(C(=O)Nc4ccc(Cl)c(Cl)c4)CC3)c2c1C	nt	nt	7.1	-2.1	5.3
O=C(Nc1nnc(-c2ccco2)o1)c1ccc2ccccc2c1	91.8*	-13.9	3.3	3.3	3.8
O=C(Nc1ccccc1N1CCN(C(=O)c2ccc(Cl)cc2)CC1)c1ccc([N+](=O)[O-])o1	78.6*	-3.9	nt	nt	nt
CCCC1CCC2(CCCN2CCOC(=S)Nc2ccccc2Br)CC1 (centres undefined)	nt	nt	8.2	nt	nt
CCOC(=O)c1nn(-c2cccc(Cl)c2)c2nc(Nc3ccccc3)cc(=O)n12	27.5	-1.6	-5.8	6.1	0.6
COc1cc(C(Nc2ccccn2)c2ccc3ccc(C)nc3c2O)cc(OC)c1O (centres undefined)	9.5	112.7*	nt	nt	nt
Clc1cc2cccnc2c2ncccc12	nt	nt	19.2	3.6	-8.3
O=S(=O)(Cc1ccc(Cl)cc1)N1CCN(Cc2ccccc2)CC1	nt	125.4*	nt	nt	nt
CC1=NN(c2ccccc2)C(=O)/C1=C\c1ccc(Oc2ccc([N+](=O)[O-])cc2[N+](=O)[O-])cc1	-1.0	-39.5	8.2	12.7	24.7*
O=C(O)c1ccc(C[n+]2c(-c3ccccc3)csc2Nc2ccccc2)cc1	8.2	4.0	0.1	-5.1	1.1
O=C(N[C@@H](Cc1cccnc1)C(=O)N1CCC[C@H]1C(=O)NCCc1ccccc1Cl)c1ccc(Cl)cc1Cl	nt	nt	0.8	-7.1	-12.3
CN(Cc1ccco1)C(=O)C1CCC(=O)N(CCc2cccc(F)c2)C1 (centres undefined)	-5.4	6.3	-4.1	-1.9	6.3
CC(=O)Oc1ccc(C2=NN(c3ccccc3)C(c3ccccc3)C2)cc1 (centres undefined)	64.6*	-2.7	4.4	12.0	-1.1
O=[N+]([O-])c1cccc(-n2cccc2/C=N/Nc2nc(N3CCCCC3)nc(N3CCCCC3)n2)c1	8.2	-5.7	-10.6	2.6	-0.1
Cc1cc(C)cc(N(CC(=O)NC2CCC(C)CC2)S(=O)(=O)c2ccc(Br)s2)c1 (centres undefined)	nt	nt	-1.4	nt	nt
CCCOc1cccc(-c2nnc(NC(=O)c3ccco3)s2)c1	3.0	88.3*	0.1	-1.5	8.0
Cc1ccc(-c2cn(-c3ccccc3)c3[n+]2CCCS3)cc1	-1.5	99.2*!	-1.2	-5.9	1.1
Cc1cc(N/N=C/c2ccccc2O)nc(-c2ccccc2O)n1	60.4*	3.6	4.5	4.0	-0.9
CCOC(=O)C(CNc1ccc(O)cc1)NC(=O)c1ccccc1 (centres undefined)	nt	nt	-13.6	-14.1	-5.5
C[C@H](O)[C@@H]1CN2CCc3ccc(-c4ccc5c(c4)OCO5)cc3[C@@H]2C[C@@H]1N(C)Cc1cc(Cl)cc(Cl)c1	nt	nt	-2.4	-3.2	2.2
NCCS(=O)(=O)NC1CCCCC1	66.0*	-23.6	1.4	6.9	14.0
NC(=O)[C@@H]1CCCN1C(=O)[C@H](CCc1ccccc1)NC(=O)[C@H]1O[C@@H](n2cnc3c(N)ncnc32)[C@H](O)[C@@H]1O	nt	nt	5.0	2.6	8.9
COc1cc(C(=O)NNC(=O)/C=C/c2ccccc2)cc(OC)c1OC	nt	nt	7.0	7.8	-1.0
